Experimental findings from ChEMBL document CHEMBL4130483, “Leishmanicidal and cytotoxic activity of hederagenin-bistriazolyl derivatives” (Eur J Med Chem, 2017) are described below.

Where only a bound is given, the exact number is not on record here.

Assay [1] deals with HT-29. The experiment in a line: Cytotoxicity against human HT-29 cells assessed as reduction in cell viability incubated fro 96 hrs by SRB assay. Format: functional, cell-based. The conditions noted are these: HT-29, 96 h. The procedure, abridged:
(§1)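 Sulforhodamine B photometric assay after 96 h treatment. Monolayers were grown in RPMI 1640 with L-glutamine, 10% heat-inactivated FBS and penicillin/streptomycin at 37 °C in humidified 5% CO2. Cut-off was 30 μM, or 60 μM for the parent. EC50 was averaged from at least three independent experiments, each in four replicates. Betulinic acid was the positive standard.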

The subject of assay [2] is A2780. The experiment in a line: Cytotoxicity against human A2780 cells assessed as reduction in cell viability incubated fro 96 hrs by SRB assay. Format: functional, cell-based. The conditions noted are these: A2780, 96 h. The procedure, abridged: as §1
Background: Sulforhodamine B stains cellular protein and so reports cell mass.

Assay [3] deals with A-375. The experiment in a line: Cytotoxicity against human A375 cells assessed as reduction in cell viability incubated fro 96 hrs by SRB assay. Format: functional, cell-based. The conditions noted are these: A-375, 96 h. Summed up:
as §1

For assay [4], the system named is SW-1736. Nature of the assay: Cytotoxicity against human SW1736 cells assessed as reduction in cell viability incubated fro 96 hrs by SRB assay. The conditions noted are these: SW-1736, 96 h. Format: functional, cell-based. The procedure, abridged:
as §1

In assay [5] the test system is Leishmania infantum. The experiment in a line: Antileishmanial activity against Leishmania infantum MHOM/BR/70/BH46 intracellular amastigotes infected in canine DH82 cells assessed as as inhibition of cell growth at 1000 uM incubated for 48 hrs by ELISA method. In kind it is functional. As to conditions: MHOM/BR/70/BH46, DH82, 48 h, read-out: GI. For orientation: An ELISA detects its analyte on a solid surface through an enzyme-linked reagent.

The subject of assay [6] is FaDu. Nature of the assay: Cytotoxicity against human FADU cells assessed as reduction in cell viability incubated fro 96 hrs by SRB assay. In kind it is functional, cell-based.

The term EC50 denotes the concentration at which the effect is half-maximal. With `CC1(C)CC[C@]2(C(=O)OCc3cn(Cc4cccc([N+](=O)[O-])c4)nn3)CC[C@]3(C)C(=CC[C@@H]4[C@@]5(C)CC[C@H](O)[C@@](C)(COCc6cn(Cc7cccc([N+](=O)[O-])c7)nn6)[C@@H]5CC[C@]43C)[C@@H]2C1`, the EC50 in assay [1], in assay [2], in assay [3], in assay [4] and in assay [6] was over 30 µM in each case. For the same molecule, the inhibition of growth at 1000 µM in assay [5] was determined as 21.4%.
For the molecule `CC1(C)CC[C@]2(C(=O)OCc3cn(Cc4ccc(Br)cc4)nn3)CC[C@]3(C)C(=CC[C@@H]4[C@@]5(C)CC[C@H](O)[C@@](C)(COCc6cn(Cc7ccc(Br)cc7)nn6)[C@@H]5CC[C@]43C)[C@@H]2C1`, the EC50 in assay [1], in assay [2], in assay [3], in assay [4] and in assay [6] was over 30 µM throughout. Moreover, the inhibition of growth at 1000 µM in assay [5] was 9.8%.
Take `CC1(C)CC[C@]2(C(=O)OCc3cn(Cc4ccccc4Br)nn3)CC[C@]3(C)C(=CC[C@@H]4[C@@]5(C)CC[C@H](O)[C@@](C)(COCc6cn(Cc7ccccc7Br)nn6)[C@@H]5CC[C@]43C)[C@@H]2C1`: the EC50 in assay [1], in assay [2], in assay [3], in assay [4] and in assay [6] was over 30 µM in each case. Further, the inhibition of growth at 1000 µM in assay [5] turned out to be 53.4%.
As for `CC1(C)CC[C@]2(C(=O)OCc3cn(Cc4ccc(Cl)cc4)nn3)CC[C@]3(C)C(=CC[C@@H]4[C@@]5(C)CC[C@H](O)[C@@](C)(COCc6cn(Cc7ccc(Cl)cc7)nn6)[C@@H]5CC[C@]43C)[C@@H]2C1`, the EC50 in assay [1], in assay [2], in assay [3], in assay [4] and in assay [6] was over 30 µM throughout. Moreover, in assay [5], the inhibition of growth at 1000 µM turned out to be 1.6%.
With `Cc1ccc(Cn2cc(COC[C@@]3(C)[C@@H]4CC[C@]5(C)[C@H](CC=C6[C@@H]7CC(C)(C)CC[C@]7(C(=O)OCc7cn(Cc8ccc(C)cc8)nn7)CC[C@]65C)[C@@]4(C)CC[C@@H]3O)nn2)cc1`, the EC50 in assay [1] is 21.7 µM; in assay [2] it was 29.1 µM; in assay [3] it was 26.1 µM; in assay [4] it was over 30 µM; in assay [6], over 30 µM. The inhibition of growth at 1000 µM in assay [5] came to 0%.
For `CC1(C)CC[C@]2(C(=O)OCc3cn(Cc4ccccc4)nn3)CC[C@]3(C)C(=CC[C@@H]4[C@@]5(C)CC[C@H](O)[C@@](C)(COCc6cn(Cc7ccccc7)nn6)[C@@H]5CC[C@]43C)[C@@H]2C1`, the EC50 in assay [1], in assay [2], in assay [3], in assay [4] and in assay [6] was over 30 µM each time. Besides, in assay [5], the inhibition of growth at 1000 µM turned out to be 17.7%.
Take `C=C(C)[C@@H]1CC[C@]2(C(=O)O)CC[C@]3(C)[C@H](CC[C@@H]4[C@@]5(C)CC[C@H](O)C(C)(C)[C@@H]5CC[C@]43C)[C@@H]12` [BETULINIC ACID]: the EC50 in assay [3] was 12 µM; in assay [4], 16.4 µM; in assay [6] it was 13.4 µM.
As to `CC1(C)CC[C@]2(C(=O)OCc3cn(CC(=O)c4ccccc4)nn3)CC[C@]3(C)C(=CC[C@@H]4[C@@]5(C)CC[C@H](O)[C@@](C)(COCc6cn(CC(=O)c7ccccc7)nn6)[C@@H]5CC[C@]43C)[C@@H]2C1`, the EC50 in assay [1], in assay [2], in assay [3], in assay [4] and in assay [6] was over 30 µM throughout. The inhibition of growth at 1000 µM in assay [5] came to 0%.
Regarding `Cc1cccc(Cn2cc(COC[C@@]3(C)[C@@H]4CC[C@]5(C)[C@H](CC=C6[C@@H]7CC(C)(C)CC[C@]7(C(=O)OCc7cn(Cc8cccc(C)c8)nn7)CC[C@]65C)[C@@]4(C)CC[C@@H]3O)nn2)c1`, the EC50 in assay [1], in assay [2], in assay [3], in assay [4] and in assay [6] was over 30 µM in each case. Moreover, in assay [5], the inhibition of growth at 1000 µM was found to be 31.3%.
